Measured values from ChEMBL document CHEMBL1127791, “Design, synthesis, and biological evaluation of cosalane, a novel anti-HIV agent which inhibits multiple features of virus reproduction” (J Med Chem, 1994).

Tests used:
[1] = system: B(EBV+); assay: Effective concentration required for antiviral activity against B(EBV+) cell line of AA5 cells of Human by XTT assay; assay type: functional, cell-based
Method in brief: (§1)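 Human T, B or macrophage-type cell lines were infected with HIV-1 RF in complete RPMI medium with serially diluted drug and cultured 6 days at 37 °C. Inhibition was read by XTT in cytopathically infected cells, or by supernatant RT activity or p24 ELISA in noncytopathically infected cells. EC₅₀ was calculated.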

[2] = system: CEM-SS; assay: Effective concentration required for antiviral activity against HIV strain IIIB in CEM-SS cells by XTT assay; assay type: functional, cell-based; conditions: Homo sapiens
Method in brief: (§2)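 CEM-SS cells, 5000/well in RPMI 1640 with 5% FBS, 2 mM L-glutamine and gentamycin, were infected with each HIV strain at MOI 0.01 with serially diluted drug. They were incubated 6 days at 37 °C in 5% CO₂. Viability was read by XTT, and EC₅₀ for protection from virus-induced killing was calculated.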

[3] = system: CEM-SS; assay: Effective concentration required for antiviral activity against T cell line of CEM-SS cells of Human by XTT assay; assay type: functional, cell-based; method in brief: as §1
[4] = system: BxT; assay: Effective concentration required for antiviral activity against BxT cell line of 174xCEM cells of Human by XTT assay; assay type: functional, cell-based; method in brief: as §1
[5] = system: Human immunodeficiency virus; assay: Effective concentration required for antiviral activity against HIV strain G by XTT assay; assay type: functional, organism-based; conditions: Human immunodeficiency virus 1; method in brief: as §2
[6] = system: Human immunodeficiency virus; assay: Effective concentration required for antiviral activity against HIV strain LAV by XTT assay; assay type: functional, organism-based; conditions: Human immunodeficiency virus 1; method in brief: as §2
[7] = system: Human immunodeficiency virus; assay: Effective concentration required for antiviral activity against HIV strain MCK by XTT assay; assay type: functional, organism-based; conditions: Human immunodeficiency virus 1; method in brief: as §2
[8] = system: Human immunodeficiency virus; assay: Effective concentration required for antiviral activity against HIV strain MN by XTT assay; assay type: functional, organism-based; conditions: Human immunodeficiency virus 1; method in brief: as §2
[9] = system: Human immunodeficiency virus; assay: Effective concentration required for antiviral activity against HIV strain PM16 by XTT assay; assay type: functional, organism-based; conditions: Human immunodeficiency virus 1; method in brief: as §2
[10] = system: Human immunodeficiency virus; assay: Effective concentration required for antiviral activity against HIV strain RF by XTT assay; assay type: functional, organism-based; conditions: Human immunodeficiency virus 1; method in brief: as §2
[11] = system: Human immunodeficiency virus; assay: Effective concentration required for antiviral activity against HIV strain SKI by XTT assay; assay type: functional, organism-based; conditions: Human immunodeficiency virus 1; method in brief: as §2
[12] = system: Human immunodeficiency virus; assay: Effective concentration required for antiviral activity against HIV strain VIHU (nonsyncytia inducing) by XTT assay; assay type: functional, organism-based; conditions: Human immunodeficiency virus 1
[13] = system: Human immunodeficiency virus; assay: Effective concentration required for antiviral activity against HIV strain WEJO (syncytia inducing) by XTT assay; assay type: functional, organism-based; conditions: Human immunodeficiency virus 1
[14] = system: Human immunodeficiency virus; assay: Effective concentration required for antiviral activity against HIV strain WOME (syncytia inducing) by XTT assay; assay type: functional, organism-based; conditions: Human immunodeficiency virus 1
[15] = system: Human immunodeficiency virus 2; assay: Effective concentration required for antiviral activity against HIV strain MS (HIV-2) by XTT assay; assay type: functional, organism-based; method in brief: as §2
[16] = system: Human immunodeficiency virus; assay: Effective concentration required for antiviral activity against HIV strain 205 by XTT assay; assay type: functional, organism-based; conditions: Human immunodeficiency virus 1; method in brief: as §2
[17] = system: Human immunodeficiency virus; assay: Effective concentration required for antiviral activity against HIV strain 214 by XTT assay; assay type: functional, organism-based; conditions: Human immunodeficiency virus 1; method in brief: as §2
[18] = system: Human immunodeficiency virus; assay: Effective concentration required for antiviral activity against HIV strain A17 (pyridinone-resistant strain) by XTT assay; assay type: functional, organism-based; conditions: Human immunodeficiency virus 1; method in brief: as §2
[19] = system: Human immunodeficiency virus; assay: Effective concentration required for antiviral activity against HIV strain BAKI (syncytia inducing) by XTT assay; assay type: functional, organism-based; conditions: Human immunodeficiency virus 1
[20] = system: Human immunodeficiency virus; assay: Effective concentration required for antiviral activity against HIV strain G9106 (AZT-resistant strain) by XTT assay; assay type: functional, organism-based; conditions: Human immunodeficiency virus 1; method in brief: as §2
[21] = system: MT4; assay: Effective concentration required for antiviral activity against T (HTLV-1+)cell line of MT-4 cells of Human by XTT assay; assay type: functional, cell-based; method in brief: as §1
[22] = system: MT2; assay: Effective concentration required for antiviral activity against HIV strain IIIB in MT-2 cells by XTT assay; assay type: functional, cell-based; conditions: Homo sapiens
Method in brief: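 HIV-1 IIIB was tested in MT-2 cells in a microtiter XTT cytopathicity assay. Serially diluted drug was added to cells infected at MOI 0.01 and incubated 6 days at 37 °C in 5% CO₂. EC₅₀ for cellular protection was calculated from XTT viability.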

[23] = system: PBL; assay: Effective concentration required for antiviral activity against lymphocyte cell line of PBL cells of Human by […]; assay type: functional, cell-based
Method in brief: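 PHA-stimulated fresh human PBLs were infected with clinical HIV-1 isolate WEJO in the presence of drug. Culture supernatants were assayed for RT and/or p24 by antigen-capture ELISA to give EC₅₀.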

[24] = system: U-937; assay: Effective concentration required for antiviral activity against Macrophage cell line of U937 cells of Human by XTT assay; assay type: functional, cell-based; method in brief: as §1
[25] = system: Human immunodeficiency virus; assay: Effective concentration required for antiviral activity against HIV strain TP1 by XTT assay; assay type: functional, organism-based; conditions: Human immunodeficiency virus 1; method in brief: as §2
[26] = system: M; assay: Effective concentration required for antiviral activity against M cell line of macrophage cells of Human by p24 ELISA

Row | SMILES | EC50 [1] [nM] | EC50 [2] [nM] | EC50 [3] [nM] | EC50 [4] [nM] | EC50 [5] [nM] | EC50 [6] [nM] | EC50 [7] [nM] | EC50 [8] [nM] | EC50 [9] [nM] | EC50 [11] [nM] | EC50 [12] [nM] | EC50 [13] [nM] | EC50 [14] [nM] | EC50 [15] [nM] | EC50 [16] [nM] | EC50 [17] [nM] | EC50 [18] [nM] | EC50 [19] [nM] | EC50 [20] [nM] | EC50 [21] [nM] | also measured
1 | CC(C)CCCC(C)[C@H]1CC[C@H]2[C@@H]3CCC4C[C@@H](CCC=C(c5cc(Cl)c(O)c(C(=O)O)c5)c5cc(Cl)c(O)c(C(=O)O)c5)CC[C@]4(C)[C@H]3CC[C@]12C (stereo partly specified) | 6600 | 6800 | 5100 | 6100 | 2200 | 14400 | 2100 | 8800 | 6600 | 20600 | 80200 | 44800 | 69900 | 22500 | 6700 | 7100 | 4300 | 48100 | 6600 | 20000 | EC50 [10]: 1700 nM; EC50 [22]: 3400 nM; EC50 [23]: 44800 nM; EC50 [24]: 7400 nM; EC50 [25]: 6500 nM; EC50 [26]: 19700 nM
2 | Cc1cn([C@H]2C[C@H](N=[N+]=[N-])[C@@H](CO)O2)c(=O)[nH]c1=O [ZIDOVUDINE] | 1 | 4 | 95 | 55 | 2 | 8 | 2 | 4 | 11 | 13 | 20 | 18 | 6 | 2 | 9 | 9 | 2 | 10 | > 100 | 85 | EC50 [22]: 3 nM; EC50 [23]: 29 nM; EC50 [24]: 30 nM; EC50 [25]: 6 nM; EC50 [26]: 15 nM
